The results in this text go back to PubChem BioAssay AID588438 (The Scripps Research Institute Molecular Screening Center, 2011).

SMILES strings stand for the structures. pIC50: −log10 of the molar value. The source made the active and inactive calls.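 Rule for the calls: active = IC50 of 1 µM or lower against any of the four PAD enzymes tested; inactive = the rest.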

Holding throughout (assay): PAD1-4 enzyme inhibition potency, late-stage follow-up, selectivity assay for PAD4 inhibitor project, biochemical, colorimetric, BAEE substrate, recombinant PAD1-4 (AID 588438)
Assay [1] concerns the target Protein-arginine deiminase type-2 (Homo sapiens) (UniProt Q9Y2J8). The following applies: recombinant PAD1-4, BAEE citrulline colorimetric absorbance; PAD2. Put shortly: (§1)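 Assay system: recombinant PAD1–4 enzymes; Dosing: 7-point inhibitor series; Medium: pH 7.6 Tris buffer with calcium; Replication: duplicate per concentration; Signal: citrulline color absorbance at 540 nm; Times: 15 min preincubation plus 15 min reaction, 37 °C; Also added: 10 mM BAEE substrate.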

In assay [2] the target is Protein-arginine deiminase type-3 (Homo sapiens) (UniProt Q9ULW8). To be noted: recombinant PAD1-4, BAEE citrulline colorimetric absorbance; PAD3. Put shortly: as §1
Assay [3] addresses Protein-arginine deiminase type-1 (Homo sapiens) (UniProt Q9ULC6). To be noted: recombinant PAD1-4, BAEE citrulline colorimetric absorbance; PAD1. Put shortly:
as §1

For assay [4], the target named is Protein-arginine deiminase type-4 (Homo sapiens) (UniProt Q9UM07). The following applies: recombinant PAD1-4, BAEE citrulline colorimetric absorbance; PAD4. Put shortly:
as §1

Chain of Protein-arginine deiminase type-4 (Homo sapiens) (Q9UM07 whole entry, looked up): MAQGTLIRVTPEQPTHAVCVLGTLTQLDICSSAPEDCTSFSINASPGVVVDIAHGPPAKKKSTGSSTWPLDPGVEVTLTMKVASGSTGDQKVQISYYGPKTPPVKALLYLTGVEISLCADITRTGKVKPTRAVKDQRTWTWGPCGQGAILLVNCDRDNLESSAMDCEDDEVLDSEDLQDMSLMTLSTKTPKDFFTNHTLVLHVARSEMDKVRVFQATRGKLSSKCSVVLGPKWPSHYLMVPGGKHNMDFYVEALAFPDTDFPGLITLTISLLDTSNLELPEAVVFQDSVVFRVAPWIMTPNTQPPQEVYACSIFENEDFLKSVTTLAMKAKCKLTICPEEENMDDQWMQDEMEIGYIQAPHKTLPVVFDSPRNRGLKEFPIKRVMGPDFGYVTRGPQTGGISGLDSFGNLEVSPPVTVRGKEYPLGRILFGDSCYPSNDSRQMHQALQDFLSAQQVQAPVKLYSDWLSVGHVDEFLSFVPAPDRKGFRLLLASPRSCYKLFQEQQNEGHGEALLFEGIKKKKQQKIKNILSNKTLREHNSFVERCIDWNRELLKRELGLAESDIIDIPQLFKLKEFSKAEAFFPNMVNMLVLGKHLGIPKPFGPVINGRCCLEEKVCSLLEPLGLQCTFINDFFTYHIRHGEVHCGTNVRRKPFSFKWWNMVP
Chain of Protein-arginine deiminase type-2 (Homo sapiens) (Q9Y2J8 whole entry, looked up): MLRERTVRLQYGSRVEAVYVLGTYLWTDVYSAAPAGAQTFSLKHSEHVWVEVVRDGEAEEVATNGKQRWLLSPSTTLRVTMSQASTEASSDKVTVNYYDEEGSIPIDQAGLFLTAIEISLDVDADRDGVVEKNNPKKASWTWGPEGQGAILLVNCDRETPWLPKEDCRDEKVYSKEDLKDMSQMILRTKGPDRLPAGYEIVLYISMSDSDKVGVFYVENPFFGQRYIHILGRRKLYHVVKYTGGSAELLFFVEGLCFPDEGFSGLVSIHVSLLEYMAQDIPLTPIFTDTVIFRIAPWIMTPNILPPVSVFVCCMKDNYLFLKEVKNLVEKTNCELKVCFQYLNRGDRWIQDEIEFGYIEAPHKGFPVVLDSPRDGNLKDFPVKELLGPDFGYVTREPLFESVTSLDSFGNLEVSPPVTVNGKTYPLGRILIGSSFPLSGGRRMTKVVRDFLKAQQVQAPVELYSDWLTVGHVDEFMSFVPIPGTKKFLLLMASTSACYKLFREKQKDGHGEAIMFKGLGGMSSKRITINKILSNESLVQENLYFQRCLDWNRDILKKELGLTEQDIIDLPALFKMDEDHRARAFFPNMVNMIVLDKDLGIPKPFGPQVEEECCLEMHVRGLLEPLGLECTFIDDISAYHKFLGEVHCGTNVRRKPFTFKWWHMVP
Chain of Protein-arginine deiminase type-3 (Homo sapiens) (Q9ULW8 whole entry, looked up): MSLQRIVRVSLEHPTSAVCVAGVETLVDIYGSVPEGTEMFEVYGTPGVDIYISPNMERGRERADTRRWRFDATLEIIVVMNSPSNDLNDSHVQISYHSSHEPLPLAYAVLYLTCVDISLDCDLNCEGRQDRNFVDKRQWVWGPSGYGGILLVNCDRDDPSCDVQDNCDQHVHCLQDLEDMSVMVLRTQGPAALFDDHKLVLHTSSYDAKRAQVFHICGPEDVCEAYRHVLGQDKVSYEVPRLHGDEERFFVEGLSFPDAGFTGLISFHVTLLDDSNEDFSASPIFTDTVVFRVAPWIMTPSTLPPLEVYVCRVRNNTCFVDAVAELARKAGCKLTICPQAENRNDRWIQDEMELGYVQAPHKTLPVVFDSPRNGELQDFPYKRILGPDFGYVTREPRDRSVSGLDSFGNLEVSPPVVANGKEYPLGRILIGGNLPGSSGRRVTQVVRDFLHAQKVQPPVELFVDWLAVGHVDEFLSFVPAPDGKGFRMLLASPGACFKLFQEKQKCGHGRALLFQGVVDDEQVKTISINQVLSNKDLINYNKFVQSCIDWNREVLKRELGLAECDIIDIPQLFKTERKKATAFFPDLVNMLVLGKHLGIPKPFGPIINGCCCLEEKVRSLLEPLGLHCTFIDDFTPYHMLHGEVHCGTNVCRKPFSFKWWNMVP
Chain of Protein-arginine deiminase type-1 (Homo sapiens) (Q9ULC6 whole entry, looked up): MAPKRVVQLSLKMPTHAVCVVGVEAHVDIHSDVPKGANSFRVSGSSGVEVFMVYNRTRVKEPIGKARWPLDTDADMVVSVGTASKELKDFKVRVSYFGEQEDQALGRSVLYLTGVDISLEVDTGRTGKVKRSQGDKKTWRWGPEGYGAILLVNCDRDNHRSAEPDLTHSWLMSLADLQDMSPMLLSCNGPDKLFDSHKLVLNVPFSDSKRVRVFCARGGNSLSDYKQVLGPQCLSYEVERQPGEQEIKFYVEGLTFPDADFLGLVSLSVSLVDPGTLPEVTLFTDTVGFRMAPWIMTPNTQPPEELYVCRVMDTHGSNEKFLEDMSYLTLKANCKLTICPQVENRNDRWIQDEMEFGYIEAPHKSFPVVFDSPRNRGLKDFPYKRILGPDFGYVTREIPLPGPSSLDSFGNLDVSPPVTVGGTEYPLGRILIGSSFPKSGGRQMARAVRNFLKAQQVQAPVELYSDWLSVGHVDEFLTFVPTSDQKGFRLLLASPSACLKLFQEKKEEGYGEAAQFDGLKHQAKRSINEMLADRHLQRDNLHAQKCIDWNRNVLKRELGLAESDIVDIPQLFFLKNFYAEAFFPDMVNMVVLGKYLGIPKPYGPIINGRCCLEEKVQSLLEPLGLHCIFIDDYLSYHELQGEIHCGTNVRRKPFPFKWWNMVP

For orientation: pIC50 means the IC50 on a negative log10 scale, so that one unit is a factor of ten. Turning to `COC(=O)c1cccc(-c2ccc3c(n2)C(=O)C(N)=CC3=O)n1`, the negative-log IC50 (pIC50) in assay [1] is 6.38; in assay [2], 6.48; in assay [4], 6.06. Further, in assay [3], the IC50 result is “inactive”.
